How the values were obtained:
[1] = biological target: Sodium- and chloride-dependent GABA transporter 1 (Mus musculus) (UniProt P31648); test: Inhibition of [3H]GABA uptake at GAT1 expressed in HEK cells; parameters: inhibition: concentration or dose not given beside the values; details: HEK293; for inhibition: concentration not given here
[2] = tested on: Sodium- and chloride-dependent GABA transporter 2 (Mus musculus); test: Inhibition of [3H]GABA uptake at GAT2 expressed in HEK cells; parameters: inhibition: concentration or dose not given beside the values; details: HEK293; for inhibition: concentration not given here
[3] = biological target: Sodium- and chloride-dependent GABA transporter 1 (Mus musculus) (UniProt P31648); test: Inhibition of NO711 binding to mouse GAT1 by MS-binding assay; parameters: inhibition: concentration or dose not given beside the values; details: for inhibition: concentration not given here
Summary of the method: (§1)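 Binding assay on murine GAT1 with unlabelled NO711 as marker, quantified by LC-MS/MS on a triple quadrupole instrument. Compounds were first screened at 100 μM. Those cutting NO711 binding by at least 50% were rated active and then given pKi values.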

[4] = biological target: Sodium- and chloride-dependent GABA transporter 1 (Mus musculus) (UniProt P31648); test: Remaining NO711 binding to mouse GAT1 by MS-binding assay
[5] = tested on: Sodium- and chloride-dependent GABA transporter 2 (Mus musculus); test: Inhibition of [3H]GABA uptake at GAT2 expressed in HEK cells at 100 uM; details: HEK293
[6] = tested on: Sodium- and chloride-dependent GABA transporter 3 (Mus musculus); test: Inhibition of [3H]GABA uptake at GAT3 expressed in HEK cells at 100 uM; details: HEK293
[7] = biological target: Sodium- and chloride-dependent GABA transporter 1 (Mus musculus) (UniProt P31648); test: Inhibition of NO711 binding to mouse GAT1 at 100 uM by MS-binding assay
Summary of the method: as §1

HEK293 = test: Inhibition of [3H]GABA uptake at GAT4 expressed in HEK cells at 100 uM; type: cell-based
Summary of the method: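 [³H]GABA uptake measured in HEK cells stably transfected with the individual murine GABA transporter subtypes GAT1–GAT4. Compounds were first screened at 100 μM, and results are given as % remaining GABA uptake (means). Those cutting uptake by at least 50% were rated active and then given pIC50 values.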

[8] = biological target: Sodium- and chloride-dependent GABA transporter 1 (Mus musculus) (UniProt P31648); test: Inhibition of [3H]GABA uptake at GAT1 expressed in HEK cells at 100 uM; details: HEK293

COc1ccc(CNC(=O)C(CCO)N2CCN(C(c3ccc(F)cc3)c3ccc(F)cc3)CC2)cc1 (racemic)
inhibition [1]: 93%
inhibition [2]: 65%
inhibition [3]: 101%

O=C(NCc1ccccc1Cl)C(CCO)N1CCN(C(c2ccc(F)cc2)c2ccc(F)cc2)CC1 (racemic)
pIC50 [1]: 4.2
pIC50 [2]: 4.17
remaining binding [4]: 93%

O=C(NCc1ccc(F)cc1)C(CCO)N1CCN(C(c2ccccc2)c2ccccc2)CC1 (racemic)
pIC50 [1]: 4.84
pKi [3]: 4.82
inhibition [5]: 52%

COc1ccc(CNC(=O)C(CCO)N2CCN(C(c3ccccc3)c3ccccc3)CC2)cc1 (racemic)
inhibition [6]: 61%
inhibition [5]: 78%

O=C(NCc1ccc(F)cc1)C(CCO)N1CCN(C(c2ccc(F)cc2)c2ccc(F)cc2)CC1 (racemic)
pIC50 [1]: 4.03
pIC50 [2]: 4.13
remaining binding [4]: 75%

Cc1ccc(CNC(=O)C(CCO)N2CCN(C(c3ccccc3)c3ccccc3)CC2)cc1 (racemic)
remaining binding [4]: 61%

O=C(NCCc1ccccc1)C(CCO)N1CCN(C(c2ccccc2)c2ccccc2)CC1 (racemic)
inhibition [6]: 80%
inhibition [5]: 93%

O=C(NCc1ccc(Cl)cc1)C(CCO)N1CCNCC1 (racemic)
inhibition [1]: 79%
inhibition [2]: 98%

O=C(NCc1ccccc1)C(CCO)N1CCN(C(c2ccc(F)cc2)c2ccc(F)cc2)CC1 (racemic)
pIC50 [1]: 4.19
pIC50 [2]: 4.33
remaining binding [4]: 63%

O=C(NCc1ccccc1F)C(CCO)N1CCN(C(c2ccccc2)c2ccccc2)CC1 (racemic)
pIC50 [1]: 4.48
pIC50 [2]: 4.33
inhibition [7]: 55%

O=C(NCc1ccccc1)C(CCO)N1CCN(C(c2ccccc2)c2ccccc2)CC1 (racemic)
pIC50 [1]: 4.66
inhibition (HEK293): 54%
pIC50 [2]: 4.47
inhibition [6]: 46%
pKi [3]: 4.96

Cc1ccc(CNC(=O)C(CCO)N2CCN(C(c3ccc(F)cc3)c3ccc(F)cc3)CC2)cc1 (racemic)
pIC50 [1]: 4.23
pIC50 [2]: 4.44
remaining binding [4]: 92%

O=C(NCc1ccccc1)C(CCO)N1CCOCC1 (racemic)
inhibition [1]: 113%
inhibition [2]: 98%
inhibition [3]: 95%

NC(=O)C(CCO)N1CCNCC1 (racemic)
inhibition [1]: 84%
inhibition [2]: 110%

O=C(NCc1ccc(Cl)cc1)C(CCO)N1CCN(C(c2ccc(F)cc2)c2ccc(F)cc2)CC1 (racemic)
pIC50 [1]: 4.14
pIC50 [2]: 4.35
remaining binding [4]: 102%

O=C(NCc1ccccc1Cl)C(CCO)N1CCN(C(c2ccccc2)c2ccccc2)CC1 (racemic)
inhibition [8]: 83%
inhibition [6]: 73%
inhibition [5]: 72%

O=C(NCc1ccccc1F)C(CCO)N1CCN(C(c2ccc(F)cc2)c2ccc(F)cc2)CC1 (racemic)
inhibition [1]: 97%
inhibition [2]: 65%
remaining binding [4]: 92%

O=C(NCc1ccccc1)C(CCO)N1CCC(Cc2ccccc2)CC1 (racemic)
inhibition [1]: 75%
inhibition [2]: 49%
inhibition [3]: 86%

NC(=O)C(CCO)N1CCN(C(c2ccccc2)c2ccccc2)CC1 (racemic)
inhibition [6]: 83%
remaining binding [4]: 98%

O=C(NCc1ccccc1)C(CCO)N1CCNCC1 (racemic)
inhibition [1]: 63%
inhibition [2]: 98%
inhibition [3]: 76%

NC(=O)C(CCO)N1CCN(C(c2ccc(F)cc2)c2ccc(F)cc2)CC1 (racemic)
inhibition [1]: 66%
inhibition [2]: 84%
inhibition [3]: 106%

O=C(NCc1ccc(Cl)cc1)C(CCO)N1CCN(C(c2ccccc2)c2ccccc2)CC1 (racemic)
pIC50 [1]: 4.88
pIC50 [2]: 4.56
pKi [3]: 4.33

O=C(NCCc1ccccc1)C(CCO)N1CCN(C(c2ccc(F)cc2)c2ccc(F)cc2)CC1 (racemic)
inhibition [1]: 69%
pIC50 [2]: 4.43
inhibition [3]: 98%
